# Experimental data: article PMC3053384 (Pediatric blood & cancer, 2010)
# Read-outs that look alike come from different tables or passages of the source. Marks after values point to notes of the source that are not given here.
# Assays:
# [1] = Pediatric phase 1 trial: toxicity, DLT and MTD; assay type: in vivo, human; conditions: for No. of patients with DLT: first course; for No. of courses with Grade 3 Anemia / No. of courses with Grade 3 Lymphopenia / No. of courses with Grade 3 Neutropenia / No. of courses with Grade 3 Thrombocytopenia / No. of courses with Grade 4 Anemia / No. of courses with Grade 4 Lymphopenia / No. of courses with Grade 4 Thrombocytopenia / No. of courses with Grade 4 Neutropenia: independent of frequency or attribution; for No. of courses with Grade 4 Neutropenia: dose-limiting
# [2] = test system: recurrent or refractory solid tumors; assay: Pediatric phase 1 trial: tumor response; assay type: in vivo, human
# How it was run: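 Children with recurrent or refractory solid tumors received the test compound as a 1-hour IV infusion on days 1, 8 and 15 of each 28-day course, at 5, 7, 9 or 12 mg/m2/dose. The compound was diluted in 5% dextrose in water to a final ≤ 150 μg/mL. Patients with haematologic DLT continued at the next lower dose level. Radiographic response was assessed by NCI RECIST.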
# [3] = Pediatric phase 1 trial: plasma pharmacokinetics after first dose; design: species or system human; conditions: in vivo
# [4] = target: kinesin spindle protein (KSP/HsEg5); conditions: read-out: binding constant, Ki; cited from earlier work
# [5] = test system: Ewing sarcoma, Wilms tumor, glioblastoma, rhabdoid tumor and acute lymphoblastic leukemia xenografts; conditions: cited from earlier work
# [6] = test system: adult tumors (breast, ovarian and other cancers); conditions: 18 mg/m^2 once every 21 days; cited from earlier work
# [7] = cited from earlier work
# [8] = 12 mg/m^2 dose level, of 6 evaluable
# [9] = Course 1 (19 courses), non-dose-limiting, related to protocol therapy
# [10] = Courses 2-7 (15 courses), non-dose-limiting, related to protocol therapy
structure (smiles),measurement,setting,value
"Cc1ccc(C(=O)N(CCCN)[C@@H](c2nc3cc(Cl)ccc3c(=O)n2Cc2ccccc2)C(C)C)cc1 [ispinesib, Ispinesib]",No. of patients with DLT,"[1]; 5 mg/m^2/dose, 3 evaluable patients",0
same,No. of patients with DLT,"[1]; 9 mg/m^2/dose, 6 evaluable patients",1
same,No. of patients with DLT,"[1]; 12 mg/m^2/dose, 6 evaluable patients",3
same,patients with dose-limiting hyperbilirubinemia (grade 3),[1]; [8],1/6
same,patients with dose-limiting neutropenia (grade 4),[1]; [8],2/6
same,pediatric MTD higher than recommended adult phase II dose,[1]; 9 vs 7 mg/m^2/dose,~30%
same,No. of courses with Grade 3 Anemia,[1]; Course 1 (19 courses),1
same,No. of courses with Grade 3 Lymphopenia,[1]; Course 1 (19 courses),2
same,No. of courses with Grade 3 Neutropenia,[1]; Course 1 (19 courses),5
same,No. of courses with Grade 3 Thrombocytopenia,[1]; Course 1 (19 courses),1
same,No. of courses with Grade 4 Anemia,[1]; Course 1 (19 courses),0
same,No. of courses with Grade 4 Lymphopenia,[1]; Course 1 (19 courses),1
same,No. of courses with Grade 4 Thrombocytopenia,[1]; Course 1 (19 courses),0
same,No. of courses with Grade 4 Neutropenia,[1]; Course 1 (19 courses),3 ^*
same,"No. of courses with ALT toxicity, Grade 3",[1]; [9],1
same,"No. of courses with ALT toxicity, Grades 1 and 2",[1]; [9],3
same,"No. of courses with AST toxicity, Grade 3",[1]; [9],1
same,"No. of courses with AST toxicity, Grades 1 and 2",[1]; [9],2
same,"No. of courses with Alkaline phosphatase toxicity, Grade 3",[1]; [9],0
same,"No. of courses with Alkaline phosphatase toxicity, Grades 1 and 2",[1]; [9],2
same,"No. of courses with Constipation, Grade 3",[1]; [9],0
same,"No. of courses with Constipation, Grades 1 and 2",[1]; [9],2
same,"No. of courses with Diarrhea, Grade 3",[1]; [9],0
same,"No. of courses with Diarrhea, Grades 1 and 2",[1]; [9],2
same,"No. of courses with Electrolyte abnormality, Grade 3",[1]; [9],0
same,"No. of courses with Electrolyte abnormality, Grades 1 and 2",[1]; [9],4
same,"No. of courses with Fatigue, Grade 3",[1]; [9],0
same,"No. of courses with Fatigue, Grades 1 and 2",[1]; [9],3
same,"No. of courses with Hyperbilirubinemia, Grade 3",[1]; [9],1
same,"No. of courses with Hyperbilirubinemia, Grades 1 and 2",[1]; [9],1
same,"No. of courses with Hypoalbuminemia, Grade 3",[1]; [9],0
same,"No. of courses with Hypoalbuminemia, Grades 1 and 2",[1]; [9],3
same,"No. of courses with Nausea, Grade 3",[1]; [9],0
same,"No. of courses with Nausea, Grades 1 and 2",[1]; [9],4
same,"No. of courses with Vomiting, Grade 3",[1]; [9],0
same,"No. of courses with Vomiting, Grades 1 and 2",[1]; [9],3
same,No. of courses with Grade 3 Anemia,[1]; Courses 2-7 (15 courses),0
same,No. of courses with Grade 3 Lymphopenia,[1]; Courses 2-7 (15 courses),2
same,No. of courses with Grade 3 Neutropenia,[1]; Courses 2-7 (15 courses),1
same,No. of courses with Grade 3 Thrombocytopenia,[1]; Courses 2-7 (15 courses),0
same,No. of courses with Grade 4 Anemia,[1]; Courses 2-7 (15 courses),0
same,No. of courses with Grade 4 Lymphopenia,[1]; Courses 2-7 (15 courses),0
same,No. of courses with Grade 4 Thrombocytopenia,[1]; Courses 2-7 (15 courses),0
same,No. of courses with Grade 4 Neutropenia,[1]; Courses 2-7 (15 courses),1 ^*
same,"No. of courses with ALT toxicity, Grades 1 and 2",[1]; [10],0
same,"No. of courses with AST toxicity, Grades 1 and 2",[1]; [10],0
same,"No. of courses with Alkaline phosphatase toxicity, Grades 1 and 2",[1]; [10],0
same,"No. of courses with Constipation, Grades 1 and 2",[1]; [10],0
same,"No. of courses with Diarrhea, Grades 1 and 2",[1]; [10],0
same,"No. of courses with Electrolyte abnormality, Grades 1 and 2",[1]; [10],0
same,"No. of courses with Fatigue, Grades 1 and 2",[1]; [10],1
same,"No. of courses with Hyperbilirubinemia, Grades 1 and 2",[1]; [10],0
same,"No. of courses with Hypoalbuminemia, Grades 1 and 2",[1]; [10],0
same,"No. of courses with Nausea, Grades 1 and 2",[1]; [10],1
same,"No. of courses with Vomiting, Grades 1 and 2",[1]; [10],1
same,maximum tolerated dose (MTD) and recommended phase II dose,"[1]; children with solid tumors, 1-hour iv infusion weekly x 3 every 28 days",9 mg/m^2/dose
same,primary dose-limiting adverse events,[1]; pediatric patients,neutropenia and hepatotoxicity
same,reversibility of neutropenia,[1]; pediatric patients,rapidly reversible
same,tolerability,"[1]; pediatric patients, 9 mg/m^2/dose weekly x 3 every 28 days",well tolerated
same,tolerability,"[1]; pediatric patients, 5-12 mg/m^2/dose weekly x 3 every 28 days",generally well tolerated
same,complete courses of therapy with stable disease,"[2]; 7 mg/m^2 dose level, ependymoblastoma",7 courses
same,complete courses of therapy with stable disease,"[2]; 9 mg/m^2 dose level, alveolar soft part sarcoma",5 courses
same,complete courses of therapy with stable disease,"[2]; 12 mg/m^2 dose level, anaplastic astrocytoma",4 courses
same,objective tumor responses,[2]; 24 pediatric patients evaluable for response,no objective tumor responses
same,dose dependence of terminal t1/2,[3]; human,independent of dose
same,"volume of distribution at steady state (Vss), median",[3]; human,84 L/m^2
same,"volume of distribution at steady state (Vss), range",[3]; human,23-193 L/m^2
same,Clearance,"[3]; human, 5 mg/m2",5.3 L/hr/m^2
same,Cmax,"[3]; human, 5 mg/m2, Cmax",145 ng/mL
same,half-life,"[3]; human, 5 mg/m2, t1/2",9 h
same,half-life,"[3]; human, 7 mg/m2, t1/2",14 h
same,Clearance,"[3]; human, 12 mg/m2",13.5 L/hr/m^2
same,Vss,"[3]; human, 12 mg/m2",193 L/m^2
same,Cmax,"[3]; human, 12 mg/m2, Cmax",149 ng/mL
same,half-life,"[3]; human, 12 mg/m2, t1/2",13 h
same,Cmax,"[3]; human, iv, 5 mg/m2, Cmax",86 ng/mL
same,half-life,"[3]; human, iv, 5 mg/m2, t1/2",44 h
same,Cmax,"[3]; human, iv, 7 mg/m2, Cmax",244 ng/mL
same,half-life,"[3]; human, iv, 7 mg/m2, t1/2",32 h
same,Cmax,"[3]; human, iv, 12 mg/m2, Cmax",204 ng/mL
same,half-life,"[3]; human, iv, 12 mg/m2, t1/2",8 h
same,half-life,"[3]; human, terminal elimination half-life (t1/2), median",16 h
same,half-life,"[3]; human, terminal elimination half-life (t1/2), range",8 to 44 h
same,Clearance,[3]; 5 mg/m2,3.0 L/hr/m^2
same,Clearance,[3]; 7 mg/m2,1.2 L/hr/m^2
same,Vss,[3]; 7 mg/m2,51 L/m^2
same,Clearance,[3]; 12 mg/m2,7.1 L/hr/m^2
same,Vss,[3]; 12 mg/m2,83 L/m^2
same,Ki,[4],0.6 nM
same,in vivo anti-tumor activity,[5],high level of in vivo anti-tumor activity
same,activity in other adult tumor indications,[6],No significant activity
same,maximum tolerated dose (MTD),"[7]; adult patients with breast cancer, day 1 and day 15 every 28 days",12 mg/m^2
same,maximum tolerated dose (MTD),"[7]; adult patients with solid tumors, day 1, 2 and 3 every 21 days",6 mg/m^2
same,maximum tolerated dose (MTD),"[7]; adult patients with solid tumors, weekly x 3 every 28 days",7 mg/m^2/dose
same,maximum tolerated dose (MTD),"[7]; adults with acute leukemia, days 1, 2 and 3 every 21 days",10 mg/m^2/dose
same,recommended adult phase II dose,"[7]; adults, weekly x 3 every 28 days",7 mg/m^2/dose
